# Assay results from ChEMBL document CHEMBL1275524, “Activities of antifungal agents against yeasts and filamentous fungi: assessment according to the methodology of the European Committee on Antimicrobial Susceptibility Testing” (2008).
# How the values were obtained:
# [1] = Antifungal activity against Rhizopus microsporus var. oligosporus by EUCAST method; type: functional
# Procedure, shortened: (§1)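 Broth microdilution following the EUCAST reference procedure for spore-forming moulds, in flat-bottom plates with RPMI 1640 plus 2% glucose. Inoculum was 2 × 10^5 to 5 × 10^5 CFU/ml. MICs were read visually at 24 and 48 h as 100% growth reduction versus a drug-free control for polyenes and azoles. MEC was used for caspofungin. Tests were run in duplicate and repeated twice.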
# Rhizomucor [2] = assay: Antifungal activity against Rhizomucor species; type: functional
# Candida albicans [3] = assay: Antifungal activity against Candida albicans by EUCAST method; type: functional
# Procedure, shortened: (§2)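 Broth microdilution in flat-bottom plates in RPMI 1640 with 2% glucose; inoculum 0.5 × 105 to 2.5 × 10^5 CFU/ml. MICs were read spectrophotometrically at 24 h. AMB endpoint: ≥90% growth reduction vs drug-free control well. Azole and CPF endpoint: 50% reduction in optical density. MFC was taken as the lowest concentration giving 99% killing.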
# Cunninghamella = assay: Antifungal activity against Cunninghamella species; type: functional
# Pichia kudriavzevii [4] = assay: Antifungal activity against Candida krusei; type: functional
# Procedure, shortened: (§3)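 EUCAST broth microdilution for yeasts in flat-bottom plates, RPMI 1640 with 2% glucose, inoculum 0.5 × 105 to 2.5 × 10^5 CFU/ml. […] MFC is the lowest concentration giving 99% killing.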
# Nakaseomyces glabratus = assay: Antifungal activity against Candida glabrata; type: functional; procedure, shortened: as §2
# Cryptococcus gattii [5] = assay: Antifungal activity against Cryptococcus neoformans var. gattii by EUCAST method; type: functional, Cryptococcus bacillisporus
# Procedure, shortened: (§4)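 EUCAST yeast microdilution, modified for nonfermentative yeasts: plates were sealed and agitated at 350 rpm and 30°C for 48 h.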
# Aspergillus fumigatus [6] = assay: Antifungal activity against Aspergillus fumigatus by EUCAST method; type: functional
# Clavispora lusitaniae = assay: Antifungal activity against Candida lusitaniae; type: functional; procedure, shortened: as §2
# Trichosporon inkin [7] = assay: Antifungal activity against Trichosporon inkin; type: functional
# Procedure, shortened: (§5)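 Nonfermentative yeasts were tested by the EUCAST microdilution recommendations with one change: plates were sealed and agitated at 350 rpm and 30°C for 48 h.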
# Penicillium sp. [8] = assay: Antifungal activity against Penicillium species; type: functional
# [9] = Antifungal activity against Cryptococcus neoformans var. neoformans by EUCAST method; type: functional; conditions: Cryptococcus deneoformans; procedure, shortened: as §4
# Lichtheimia corymbifera = assay: Antifungal activity against Absidia corymbifera by EUCAST method; type: functional; conditions: read-out: MEC
# Cryptococcus gattii [10] = assay: Antifungal activity against Cryptococcus neoformans var. gattii; type: functional, Cryptococcus bacillisporus; procedure, shortened: as §4
# Fusarium oxysporum = assay: Antifungal activity against Fusarium oxysporum by EUCAST method; type: functional; conditions: read-out: MEC
# Curvularia australiensis = assay: Antifungal activity against Bipolaris australiensis; type: functional
# Procedure, shortened: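 Dematiaceous fungi were tested by the EUCAST spore-forming mold reference procedure: flat-bottom microdilution plates, RPMI 1640 plus 2% glucose, inoculum 2 × 105 to 5 × 10^5 CFU/ml. Endpoints were read visually at 24 and 48 h. Polyenes and azoles: 100% growth reduction vs drug-free control. CPF: minimum effective concentration. Run in duplicate and repeated twice.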
# Lomentospora prolificans = assay: Antifungal activity against Scedosporium prolificans; type: functional; procedure, shortened: as §1
# Penicillium sp. [11] = assay: Antifungal activity against Penicillium species by EUCAST method; type: functional; conditions: read-out: MEC
# Aspergillus niger = assay: Antifungal activity against Aspergillus niger by EUCAST method; type: functional
# [12] = Antifungal activity against Rhizopus microsporus var. oligosporus; type: functional; procedure, shortened: as §1
# Candida tropicalis = assay: Antifungal activity against Candida tropicalis; type: functional; procedure, shortened: as §2
# [13] = test system: Meyerozyma guilliermondii; assay: Antifungal activity against Candida guilliermondii by EUCAST method; type: functional; procedure, shortened: as §2
# Trichosporon inkin [14] = assay: Antifungal activity against Trichosporon inkin by EUCAST method; type: functional; procedure, shortened: as §5
# Rhizopus arrhizus = assay: Antifungal activity against Rhizopus oryzae by EUCAST method; type: functional; conditions: read-out: MEC; procedure, shortened: as §1
# Aspergillus fumigatus [15] = assay: Antifungal activity against Aspergillus fumigatus; type: functional
# Aspergillus terreus [16] = assay: Antifungal activity against Aspergillus terreus by EUCAST method; type: functional
# Pichia kudriavzevii [17] = assay: Antifungal activity against Candida krusei by EUCAST method; type: functional; procedure, shortened: as §2
# Curvularia lunata = assay: Antifungal activity against Curvularia lunata; type: functional
# Rhizomucor [18] = assay: Antifungal activity against Rhizomucor species by EUCAST method; type: functional; conditions: read-out: MEC; procedure, shortened: as §1
# Sporothrix schenckii = assay: Antifungal activity against Sporothrix schenckii; type: functional; procedure, shortened: as §1
# Mucor hiemalis = assay: Antifungal activity against Mucor hiemalis; type: functional
# [19] = test system: Meyerozyma guilliermondii; assay: Antifungal activity against Candida guilliermondii; type: functional; procedure, shortened: as §2
# Saccharomyces cerevisiae = assay: Antifungal activity against Saccharomyces cerevisiae by EUCAST method; type: functional; procedure, shortened: as §3
# Aspergillus terreus [20] = assay: Antifungal activity against Aspergillus terreus; type: functional
# Candida albicans [21] = assay: Antifungal activity against Candida albicans; type: functional; procedure, shortened: as §2
compound,measurement,setting,value
CC[C@H](C)C[C@H](C)CCCCCCCCC(=O)N[C@H]1C[C@@H](O)[C@@H](NCCN)NC(=O)[C@@H]2[C@@H](O)CCN2C(=O)[C@H]([C@H](O)CCN)NC(=O)[C@H]([C@H](O)[C@@H](O)c2ccc(O)cc2)NC(=O)[C@@H]2C[C@@H](O)CN2C(=O)[C@H]([C@@H](C)O)NC1=O [CASPOFUNGIN],MEC,[1],> 8 µg/mL
same,MFC,Rhizomucor [2],> 8 µg/mL
same,MIC,Candida albicans [3],0.14 µg/mL
same,MFC,Cunninghamella,> 8 µg/mL
same,MFC,Pichia kudriavzevii [4],2 µg/mL
same,MFC,Nakaseomyces glabratus,0.15 µg/mL
same,MIC,Cryptococcus gattii [5],5.33 µg/mL
same,MIC,Aspergillus fumigatus [6],0.45 µg/mL
same,minimal effective concentration,Aspergillus fumigatus [6]; read-out: MEC,0.25 µg/mL
same,MFC,Clavispora lusitaniae,4 µg/mL
same,MFC,Trichosporon inkin [7],> 8 µg/mL
same,MFC,Penicillium sp. [8],> 8 µg/mL
same,MIC,[9],2.04 µg/mL
same,minimal effective concentration,Lichtheimia corymbifera,> 8 µg/mL
same,MFC,Cryptococcus gattii [10],> 8 µg/mL
same,minimal effective concentration,Fusarium oxysporum,> 8 µg/mL
same,MFC,Curvularia australiensis,> 8 µg/mL
same,MFC,Lomentospora prolificans,> 8 µg/mL
same,minimal effective concentration,Penicillium sp. [11],> 8 µg/mL
same,MIC,Aspergillus niger,0.36 µg/mL
same,minimal effective concentration,Aspergillus niger; read-out: MEC,0.25 µg/mL
same,MFC,[12],> 8 µg/mL
same,MFC,Candida tropicalis,0.5 µg/mL
same,MIC,[13],0.68 µg/mL
same,MIC,Trichosporon inkin [14],5.33 µg/mL
same,minimal effective concentration,Rhizopus arrhizus,> 8 µg/mL
same,MFC,Aspergillus fumigatus [15],> 8 µg/mL
same,MIC,Aspergillus terreus [16],0.19 µg/mL
same,minimal effective concentration,Aspergillus terreus [16]; read-out: MEC,0.125 µg/mL
same,MIC,Pichia kudriavzevii [17],0.58 µg/mL
same,MFC,Curvularia lunata,> 8 µg/mL
same,minimal effective concentration,Rhizomucor [18],> 8 µg/mL
same,MFC,Sporothrix schenckii,> 8 µg/mL
same,MFC,Mucor hiemalis,> 8 µg/mL
same,MFC,[19],> 2 µg/mL
same,MIC,Saccharomyces cerevisiae,1.3 µg/mL
same,MFC,Aspergillus terreus [20],> 8 µg/mL
same,MFC,Candida albicans [21],0.15 µg/mL
